MT1-MMP act inh: MT1-MMP (human) activation inhibition. HT1080 RFP-PRO-GFP cells, GFP/RFP ratio fluorescence, overnight; percent of plate control window, DMSO zero. AID 651647. P50281. GFP/RFP ratio change, % at 20 µM. 360,000 compounds, 0.061% hits;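 active = GFP/RFP ratio change of at least 30% with cell ATP level not reduced by more than half and red fluorescence within 50% of control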
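Test system: HT1080 cells expressing an RFP-PRO-GFP fluorescent reporter construct / Compound dosing: single-point 20 µM compound, 1% DMSO / Schedule: cells overnight before dosing, compound overnight, 37 °C, 5% CO2 / Evaluation: GFP/RFP fluorescence ratio / Control set: DMSO and RFP-L50D-GFP cell wells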
TbMetRS inhib: Trypanosoma brucei MetRS inhibition; purified T. brucei MetRS, ATP depletion, Kinase-Glo luminescence; inhibition, % at 11.9 µM; 360,000 compounds, 0.4% hits; AID 624268;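 active = inhibition above a per-plate cutoff of the control wells' mean inhibition plus 3 SD, cut at about 5.5% in these data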;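 note: 0% = DMSO wells median and 100% = median of wells with control inhibitor compound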
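assay system = parasite MetRS enzyme | timing = 15 min preincubation, 2 h reaction, all 25 °C | evaluation = percent inhibition relative to median high and low control wells | medium = HEPES buffer containing pyrophosphatase, BSA, spermine, DTT | compound = single dose, 11.9 µM final nominal, 0.9% final DMSO | detection = Kinase-Glo luminescence, ATP depletion format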
Bfl-1 A1 inh: inhibitors of the anti-apoptotic protein A1, read as caspase activation. AID 2462. MEF A1-2A-BIM cells, Caspase-Glo 3/7 luminescence, 3 h; percent of clofoctol response, vehicle zero. 330,000 compounds, 0.066% hits. caspase activation, % (no concentration beside the values);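 active = over half of replicate activation scores above 10%, or exactly half above 10 with the replicate mean above 10; inconclusive = replicate mean below 10 yet half the replicates above 10; inactive = over half of replicates below 10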
SKN-1 inh: blocks SKN-1 activity in C. elegans. 360,000 compounds, 0.49% hits. inhibition, % at 21.8 µM. C. elegans VP596 Pgst-4::GFP/RFP ratio, acrylamide-induced, 24 h. AID 624304;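 active = interference check ratio from 0.5 to 1.5 plus GFP to RFP signal ratio inhibition reaching or exceeding a fixed threshold, cut at about 30% in these data, passing the limit was not always enough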
NPR1 activator: GC-A (human) enzyme activation; P16066; HEK293 GC-A cells, cGMP TR-FRET, EC30 ANP; 0% at EC30 ANP, 100% saturating ANP; activation, % at 10 µM; 370,000 compounds, 0.14% hits; AID 1671463; in the data active = activation above about 40%
GC-B act: GC-B (human) receptor activation | HEK293-GC-B cells, CNP EC30, cGMP TR-FRET; 0% at EC30 CNP, 100% saturating CNP | activation, % at 10 µM | P20594 | 370,000 compounds, 0.11% hits;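 active = activation at 10 µM reaching about 35% in either raw or pattern-adjusted values, limit read from the data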
TbMetRS confirm: confirmation of Trypanosoma brucei MetRS inhibitors | T. brucei MetRS enzyme, luminescence (ATP depletion) | 1,400 compounds, 93% hits | shares compounds with TbMetRS inhib | inhibition, % at 11.9 µM; in the data active = inhibition above about 7%
Jurkat cytotox: counter-screen for T. brucei MetRS inhibitors: Jurkat cell cytotoxicity; 1,400 compounds, 12% hits; shares compounds with TbMetRS inhib; inhibition, % at 8.3 µM; Jurkat cells viability, ATP luminescence; in the data active = inhibition above about 15%;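 note: 0% = vehicle and 100% = reference inhibitor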
TbMetRS FP orth: T. brucei MetRS inhibition, orthogonal assay. shares compounds with TbMetRS inhib. purified T. brucei MetRS, fluorescence polarization. inhibition, % at 11.9 µM. 1,400 compounds, 44% hits. AID 651607; in the data active = inhibition above about 17%;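 note: 0% = vehicle wells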
* = called active by the depositor; ? = inconclusive; nt = no result given. An excerpt weighted towards active compounds, which were near 1.1% of everything screened.

SMILES | MT1-MMP act inh | TbMetRS inhib | Bfl-1 A1 inh | SKN-1 inh | NPR1 activator | GC-B act | TbMetRS confirm | Jurkat cytotox | TbMetRS FP orth
O=C(NCc1nc2ccccc2[nH]1)C1=C[C@@H](C2CCCCC2)C[C@@H](OCCCCO)O1 | 9 | 48* | 1 | 7 | -2 | -5 | 83* | -7 | 62*
CN1CCN(C(=O)c2ccc(-c3cccs3)s2)CC1 | 1 | 0 | -3 | -8 | -2 | -4 | nt | nt | nt
COc1ccc(-n2c(COc3ccc(Cl)cc3)nnc2SCC(=O)Nc2ccc3c(c2)OCO3)cc1 | nt | nt | nt | nt | -11 | -3 | nt | nt | nt
Cc1cc(SCC(=O)N/N=C/c2ccc(O)cc2O)c(C)cc1Br | 3 | 52* | 0 | -5 | -3 | -4 | 92* | 41* | 75*
CCCCCCCCNc1ncnc2ccccc12 | 2 | 11* | 0 | 51* | nt | nt | 25* | 46* | 8
COc1cccc(OC)c1NC(=O)OCCN1CCCC12CCC(c1ccccc1)CC2 (stereo not drawn) | nt | nt | nt | nt | -26 | -23 | nt | nt | nt
Cc1ccc(S(=O)(=O)N2CCN(C(=O)c3nn(C(C)C)c(=O)c4ccccc34)CC2)cc1C | 2 | -2 | 0 | -2 | 6 | 3 | nt | nt | nt
COc1ccc(-c2cc(-c3nnc4sc(Cc5cccs5)nn34)[nH]n2)cc1 | nt | nt | nt | nt | 13 | -8 | nt | nt | nt
NS(=O)(=O)c1cccc(NC(=O)CSc2nc3ccc(Cl)cc3[nH]2)c1 | 7 | 8.1* | 1 | 11 | -1 | -4 | 16* | -3 | 15
O=C(C[C@H]1C(=O)N(Cc2cccnc2)C[C@@H]1Cc1ccccc1)Nc1ccc(Br)cc1 | 2 | 41* | nt | -13 | 0 | -7 | 67* | 11 | 41*
O=C(O)c1ccc(CSc2nnc(COc3ccc(Cl)cc3Cl)o2)cc1 | 1 | 48* | 0 | 5 | 13 | 0 | 60* | 9 | 35*
CN(CC(=O)Nc1cccc(F)c1)C(=O)c1ccc(-n2cncn2)c([N+](=O)[O-])c1 | 3 | 51* | 1 | 2 | -1 | -4 | 84* | 0 | 51*
O=C(COC(=O)CCCSc1nc2ccccc2[nH]1)Nc1ccc(Cl)cc1 | 2 | 13* | 0 | 4 | 1 | -9 | 21* | 1 | 13
CCOC(=O)CC[C@@H]1CC[C@]2(CCCN(C(=O)c3ccc4ccccc4n3)C2)O1 | nt | nt | nt | nt | -2 | -2 | nt | nt | nt
O=c1c(Cc2ccc(Cl)cc2Cl)c(O)ccn1Cc1ccc(Cl)cc1 | 4 | 5.9* | 0 | -1 | 1 | 3 | 16* | 6 | 13
O=C(CCCSc1nc2ccccc2[nH]1)NC(c1ccccc1)c1ccccc1 | 0 | 0 | 0 | 4 | -6 | -7 | nt | nt | nt
Cc1ccc(C(CNC(=O)Nc2ccc(Cl)cc2)N2CCN(C)CC2)cc1 (stereo not drawn) | -5 | 8.1* | 3 | 5 | -1 | -5 | 30* | 10 | 10
O=C(C1CCN(S(=O)(=O)c2ccc(Cl)cc2)CC1)N1CCCCCCC1 | 2 | 0 | -1 | -11 | -1 | 0 | nt | nt | nt
O=C(CCNS(=O)(=O)c1ccc(Br)s1)Nc1ccc(Cl)cc1 | 3 | 78* | -1 | 4 | -4 | -2 | 85* | 8 | 69*
Cc1c(C)n(C)c2ccc(C(=O)NCCCN3CCCCC3C)cc12 (stereo not drawn) | -1 | 0 | 0 | 10 | -4 | -5 | nt | nt | nt
O=C(c1ccccc1C(F)(F)F)N1CCC(Oc2cccnc2)CC1 | nt | nt | nt | nt | 4 | 2 | nt | nt | nt
C[C@H]1[C@@H](OC(=O)NCCc2ccccc2)CC[C@@]23CCCN2C(=O)CCC[C@@H]13 | nt | nt | nt | nt | -3 | -2 | nt | nt | nt
Cc1ccc(/C=C2/NC(=O)N(Cc3ccccc3)C2=O)s1 | -68 | -1 | 0 | 4 | 3 | -1 | nt | nt | nt
COc1ccccc1N1CCN(C(=O)C(=O)c2c(C)[nH]c3ccccc23)CC1 | 2 | 6.6* | 0 | 0 | -9 | -1 | 19* | 1 | 4
Cc1ccc(CCNC(=O)CCc2nc3ccccc3[nH]2)cc1 | 0 | 21* | 0 | -9 | -2 | 4 | 37* | -4 | 16
SMILES | MT1-MMP act inh | TbMetRS inhib | Bfl-1 A1 inh | SKN-1 inh | NPR1 activator | GC-B act | TbMetRS confirm | Jurkat cytotox | TbMetRS FP orth
Cc1cccc(C)c1-n1nnnc1-c1nc2cc3ccccc3cc2[nH]c1=O | 0 | 54* | nt | 2 | -10 | -11 | 56* | 70* | 19*
CCNC(=S)NNC(=O)CSc1nc2ccccc2c(=O)n1-c1ccc(Cl)cc1 | nt | nt | nt | nt | -3 | 5 | nt | nt | nt
CCC(CO)Nc1cccc2c1S(=O)(=O)N(Cc1cn(Cc3cccc(C(F)(F)F)c3)nn1)Cc1ccccc1O2 (stereo not drawn) | nt | nt | nt | nt | -3 | 1 | nt | nt | nt
O=C(Nc1cccc(-c2nc3ccccc3[nH]2)c1)c1ccco1 | 9 | 5.7* | 0 | 2 | 14 | 13 | 8.8* | 7 | 15
O=C(Cn1cnc2ccccc21)Nc1cc(C(F)(F)F)ccc1N1CCOCC1 | 3 | 27* | 1 | 6 | -10 | -1 | 43* | -2 | 23*
Oc1[nH]c2ccccc2c1N=Nc1ccccn1 | 2 | 0 | nt | 6 | -9 | -5 | nt | nt | nt
CC(Sc1ccc(Cl)cc1)C(=O)NCc1ccc2c(c1)OCO2 (stereo not drawn) | -6 | 0 | -1 | -2 | 6 | -6 | nt | nt | nt
C[C@H]1[C@@H](OC(=O)N2CCN(c3ccccc3)CC2)CC[C@@]23CCCN2C(=O)CCC[C@@H]13 | nt | nt | nt | nt | -2 | 2 | nt | nt | nt
Cc1ccc(NC(=O)Cn2nnc(-c3ccccc3F)n2)c(C)c1 | nt | nt | nt | nt | 2 | 0 | nt | nt | nt
CSCC[C@H](NC(=O)c1ccc(Cl)c([N+](=O)[O-])c1)c1nc2ccccc2[nH]1 | 0 | 56* | 0 | 0 | -25 | -10 | 73* | 9 | 43*
CCOC(=O)CN(C(=O)CSc1nnc2c(n1)[nH]c1ccc(F)cc12)c1ccccc1 | 8 | 6.3* | 1 | 11 | -1 | 3 | 17* | 2 | 10
